{"data": "Measured values collected from several papers", "target": "Serine/threonine-protein kinase 16 (STK16, Homo sapiens, UniProt O75716)", "note": "Lines come from different studies, so protocols differ."}
{"Structure (SMILES)": "COc1ncccc1-c1cnn2ccc(N3CCN(C(=O)OC(C)C)CC3)nc12", "observed": "binding", "technique": "competition with immobilised ligand", "tested at": "1 µM", "endpoint": "remaining binding", "value": "55%"}
{"Structure (SMILES)": "Cn1cc(-c2cc(F)cc(N3CCn4c(cc5c4CCCC5)C3=O)c2CO)cc(Nc2ccc(N3CCN(C4COC4)CC3)cn2)c1=O", "observed": "enzyme activity", "action": "inhibitor", "tested at": "0.1 µM", "endpoint": "inhibition", "value": "10%"}
{"Structure (SMILES)": "Cc1nn(C)cc1-c1nc2c(N3CCN(Cc4ccc(Cl)cc4)CC3)c(Cl)cnc2[nH]1", "observed": "binding", "technique": "competition with immobilised ligand", "tested at": "1 µM", "endpoint": "remaining binding", "value": "18%"}
{"Structure (SMILES)": "CC(C)(C)c1cc(C=C(C#N)C#N)cc(Br)c1O", "observed": "enzyme activity", "action": "inhibitor", "tested at": "0.5 µM", "endpoint": "remaining activity", "value": "99.2%"}
{"Structure (SMILES)": "Cn1cncc1[C@@](O)(COc1ccc(C#N)cc1-c1ccc(OC(F)(F)F)cc1)c1ccc(C#N)cc1", "observed": "cell-free assay", "technique": "competition with immobilised ligand", "tested at": "1 µM", "endpoint": "remaining binding", "value": "99%"}
{"Structure (SMILES)": "Cn1cc(-c2cccc(N3CCc4c(sc5c4CC(C)(C)C5)C3=O)c2CO)cc(Nc2ccncn2)c1=O", "observed": "enzyme activity", "action": "inhibitor", "tested at": "1 µM", "endpoint": "inhibition", "value": "-3%"}
{"Structure (SMILES)": "COc1cc(Nc2ncc(F)c(Nc3ccc4c(n3)NC(=O)C(C)(C)O4)n2)cc(OC)c1OC", "observed": "binding", "technique": "competition with immobilised ligand", "tested at": "10 µM", "endpoint": "inhibition", "value": "100%"}
{"Structure (SMILES)": "O=c1[nH]c2ccccc2n1C1CCN(Cc2ccc(-c3[nH]c4cc5ncnc5cc4nc3-c3ccccc3)cc2)CC1", "observed": "cell-free assay", "tested at": "0.5 µM", "endpoint": "remaining signal", "value": "99.5%"}
{"Structure (SMILES)": "Nc1ncc(-c2nc(N3CCOCC3)nc(N3CCOCC3)n2)c(C(F)F)n1", "observed": "binding", "technique": "competition with immobilised ligand", "tested at": "10 µM", "endpoint": "remaining binding", "value": "56%"}
